# Measurements taken from ChEMBL document CHEMBL3612009, “Synthesis and structure-activity relationship study of a new series of antiparasitic aryloxyl thiosemicarbazones inhibiting Trypanosoma cruzi cruzain” (Eur J Med Chem, 2015).
# Tests used:
# [1] = target: Cruzipain (Trypanosoma cruzi) (UniProt P25779); test: Inhibition of Trypanosoma cruzi catalytic activity of cruzain using Z-FR-AMC as substrate at 50 uM after 10 mins by fluorescence assay
# [2] = test system: Trypanosoma cruzi; test: Antiparasitic activity against epimastigotes of Trypanosoma cruzi Dm28c assessed as reduction of parasite count after 5 days; assay type: functional; settings: 120 h
# [3] = test system: Trypanosoma cruzi; test: Antiparasitic activity against trypomastigotes of Trypanosoma cruzi Y assessed as reduction of parasite count after 24 hrs; assay type: functional
# [4] = Cytotoxicity against BALB/c mouse splenocytes assessed as maximum non-toxic concentration by measuring [3H]-thymidine incorporation after 24 hrs by liquid scintillation counting; assay type: cell-based, Splenocyte
# Method in brief: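 BALB/c splenocytes, 5 x 10^6 cells/well, given compounds at 1.23, 3.7, 33.33 and 100 µg/mL, 1% DMSO final, triplicate; 24 h at 37 °C, 5% CO2. Then 1.0 µCi [3H]-thymidine added; cells harvested and counted by liquid scintillation. Highest non-cytotoxic concentration taken from % incorporation.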
# [5] = test system: Trypanosoma cruzi; test: Antitrypanosomal activity against amastigote and trypomastigote forms of Trypanosoma cruzi Tulahuen expressing beta-galactosidase gene infected in mouse L-929 cells assessed as inhibition of parasite growth after 7 days by colorimetric betagalactosidase assay; assay type: functional, organism-based; settings: L929, 168 h
# [6] = test system: Trypanosoma cruzi; test: Antitrypanosomal activity against amastigote and trypomastigote forms of Trypanosoma cruzi Tulahuen expressing beta-galactosidase gene infected in mouse L-929 cells assessed as inhibition of parasite growth at 100 uM after 7 days by colorimetric betagalactosidase assay; assay type: functional; settings: L929, 168 h
# [7] = Selectivity index, ratio of CC50 for mouse L929 cells to IC50 for amastigote and trypomastigote forms of Trypanosoma cruzi Tulahuen; assay type: functional
# Method in brief: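 SI = CC50 in uninfected L-929 fibroblasts (alamarBlue, 96 h) divided by IC50 against intracellular amastigote/trypomastigote forms (beta-galactosidase assay, 7 days).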
# [8] = Cytotoxicity against mouse L929 cells assessed as cell viability after 96 hrs by alamarBlue assay; assay type: cell-based
# Method in brief: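 Uninfected L-929 cells at the same cell number and timing as the beta-galactosidase assay; increasing concentrations starting at the T. cruzi IC50, quadruplicate. After 96 h, alamarBlue added; absorbance at 570 and 600 nm read 6 h later. Viability as % reduction versus untreated; CC50 by linear interpolation.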
# [9] = target: Cruzipain (Trypanosoma cruzi, UniProt P25779); test: Inhibition of Trypanosoma cruzi catalytic activity of cruzain using Z-FR-AMC as substrate after 10 mins by fluorescence assay
# Sequence of Cruzipain (P25779 whole entry): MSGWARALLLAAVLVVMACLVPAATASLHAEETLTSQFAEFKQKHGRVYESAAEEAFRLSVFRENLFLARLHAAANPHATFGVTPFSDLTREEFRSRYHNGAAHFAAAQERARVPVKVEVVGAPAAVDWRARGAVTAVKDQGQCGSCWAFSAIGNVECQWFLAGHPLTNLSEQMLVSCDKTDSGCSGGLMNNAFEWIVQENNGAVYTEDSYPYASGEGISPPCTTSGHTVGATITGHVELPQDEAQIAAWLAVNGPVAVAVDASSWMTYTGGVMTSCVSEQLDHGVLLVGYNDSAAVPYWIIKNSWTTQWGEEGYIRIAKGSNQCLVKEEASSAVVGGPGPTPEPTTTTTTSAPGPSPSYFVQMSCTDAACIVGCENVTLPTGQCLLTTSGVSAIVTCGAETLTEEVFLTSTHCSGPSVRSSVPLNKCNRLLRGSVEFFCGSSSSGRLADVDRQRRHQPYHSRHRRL
# Sequence of Cruzipain (Trypanosoma cruzi) (P25779 123-467 limits assumed): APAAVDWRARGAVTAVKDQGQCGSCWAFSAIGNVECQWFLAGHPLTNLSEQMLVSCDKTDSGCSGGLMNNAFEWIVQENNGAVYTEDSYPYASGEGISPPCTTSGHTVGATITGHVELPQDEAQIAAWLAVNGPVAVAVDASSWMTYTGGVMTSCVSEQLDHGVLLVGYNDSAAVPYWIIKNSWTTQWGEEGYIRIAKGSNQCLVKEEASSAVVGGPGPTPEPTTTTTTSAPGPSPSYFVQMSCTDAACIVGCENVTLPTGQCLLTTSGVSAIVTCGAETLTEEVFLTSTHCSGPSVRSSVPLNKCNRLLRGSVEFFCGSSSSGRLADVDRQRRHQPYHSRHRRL
smiles,measurement,setting,value
NC(=S)N/N=C(\COc1cccc(-c2ccccc2)c1)c1ccc(Br)cc1,inhibition,[1],65.4%
same,IC50,[2],4.4 µM
same,CC50,[3],28.3 µM
same,MNTC at 24 h,[4],2300 nM
same,IC50,[5],> 182 µM
same,inhibition at 100 µM,[6],> 70%
CNC(=S)N/N=C(/COc1ccc(Br)cc1)c1ccc(OC)cc1,inhibition,[1],29.8%
same,IC50,[2],4.5 µM
same,CC50,[3],3.6 µM
same,inhibition at 100 µM,[6],> 70%
CC1CS(=O)(=O)CCN1/N=C/c1ccc([N+](=O)[O-])o1 (stereo unspecified) [NIFURTIMOX],CC50,[3],2.7 µM
CCc1ccc(OC/C(=N\NC(N)=S)c2ccc(Br)cc2)cc1,inhibition,[1],75.1%
same,IC50,[2],2.1 µM
same,CC50,[3],1.8 µM
same,MNTC at 24 h,[4],2600 nM
same,IC50,[5],6.4 µM
same,Ratio CC50/IC50,[7],<4
same,inhibition at 100 µM,[6],> 70%
same,CC50 at 96 h,[8],< 25.5 µM
NC(=S)N/N=C(\COc1cccc(Cl)c1)c1ccc(Br)cc1,inhibition,[1],51.8%
same,IC50,[2],2.2 µM
same,CC50,[3],1.6 µM
same,MNTC at 24 h,[4],2500 nM
same,IC50,[5],25.1 µM
same,Ratio CC50/IC50,[7],<2
same,inhibition at 100 µM,[6],> 70%
same,CC50 at 96 h,[8],< 50.2 µM
NC(=S)N/N=C(/COc1ccc(Br)cc1)c1ccccc1,inhibition,[1],67.6%
same,IC50,[2],14.5 µM
same,CC50,[3],2.4 µM
same,MNTC at 24 h,[4],68600 nM
same,IC50,[5],10.2 µM
same,Ratio CC50/IC50,[7],<2.7
same,inhibition at 100 µM,[6],> 70%
same,CC50 at 96 h,[8],< 27.5 µM
NC(=S)N/N=C(\COc1ccccc1Cl)c1ccc(Br)cc1,inhibition,[1],58.9%
same,IC50,[2],3.5 µM
same,CC50,[3],6 µM
same,MNTC at 24 h,[4],< 2500 nM
same,IC50,[5],13.5 µM
same,Ratio CC50/IC50,[7],1.9
same,inhibition at 100 µM,[6],> 70%
same,CC50 at 96 h,[8],25.1 µM
CC(=O)Nc1ccc(OC/C(=N\NC(N)=S)c2ccc(Br)cc2)cc1,inhibition,[1],80.7%
same,IC50,[2],15.6 µM
same,CC50,[3],3.5 µM
same,MNTC at 24 h,[4],2400 nM
same,IC50,[5],43.2 µM
same,Ratio CC50/IC50,[7],2.2
same,inhibition at 100 µM,[6],> 70%
same,CC50 at 96 h,[8],94.9 µM
CC(C)(C)c1ccc(OC/C(=N\NC(N)=S)c2ccc(Br)cc2)cc1,inhibition,[1],85.3%
same,IC50,[2],5.2 µM
same,CC50,[3],2.2 µM
same,MNTC at 24 h,[4],2400 nM
same,IC50,[5],15.2 µM
same,Ratio CC50/IC50,[7],1.6
same,inhibition at 100 µM,[6],> 70%
same,CC50 at 96 h,[8],23.8 µM
NC(=S)N/N=C(\COc1ccc(F)cc1)c1ccc(Br)cc1,inhibition,[1],84%
same,IC50,[2],1.8 µM
same,CC50,[3],3.1 µM
same,MNTC at 24 h,[4],2600 nM
same,IC50,[5],15.7 µM
same,Ratio CC50/IC50,[7],3.3
same,inhibition at 100 µM,[6],> 70%
same,IC50,[9],0.4 µM
same,CC50 at 96 h,[8],52.3 µM
NC(=S)N/N=C(/COc1ccc(Br)cc1)c1ccc(Cl)cc1,inhibition,[1],67.5%
same,IC50,[2],3.6 µM
same,CC50,[3],5.3 µM
same,MNTC at 24 h,[4],12500 nM
same,IC50,[5],14.8 µM
same,Ratio CC50/IC50,[7],1.7
same,inhibition at 100 µM,[6],> 70%
same,CC50 at 96 h,[8],25.1 µM
COc1ccc(OC/C(=N\NC(N)=S)c2ccc(Br)cc2)cc1,inhibition,[1],75.8%
same,IC50,[2],1.8 µM
same,CC50,[3],3.7 µM
same,MNTC at 24 h,[4],< 2500 nM
same,IC50,[5],8.9 µM
same,Ratio CC50/IC50,[7],11.4
same,inhibition at 100 µM,[6],> 70%
same,CC50 at 96 h,[8],102 µM
NC(=S)N/N=C(\COc1ccc(Cl)cc1)c1ccc(Br)cc1,inhibition,[1],73.6%
same,IC50,[2],4.6 µM
same,CC50,[3],5.7 µM
same,MNTC at 24 h,[4],< 2500 nM
same,IC50,[5],11.2 µM
same,Ratio CC50/IC50,[7],<2.2
same,inhibition at 100 µM,[6],> 70%
same,CC50 at 96 h,[8],< 25.1 µM
NC(=S)N/N=C(\COc1cccc(Br)c1)c1ccc(Br)cc1,inhibition,[1],81.3%
same,IC50,[2],3.9 µM
same,CC50,[3],6.2 µM
same,MNTC at 24 h,[4],2700 nM
same,IC50,[5],149 µM
same,Ratio CC50/IC50,[7],>1.2
same,inhibition at 100 µM,[6],> 70%
same,CC50 at 96 h,[8],> 180 µM
NC(=S)N/N=C(/COc1ccc(Br)cc1)c1ccc(Br)cc1,inhibition,[1],11.8%
same,IC50,[2],11.9 µM
same,CC50,[3],3.9 µM
same,MNTC at 24 h,[4],22600 nM
same,IC50,[5],< 8.1 µM
same,Ratio CC50/IC50,[7],>2.8
same,inhibition at 100 µM,[6],> 70%
same,CC50 at 96 h,[8],22.6 µM
COc1ccc(/C(COc2ccc(Br)cc2)=N\NC(N)=S)cc1,inhibition,[1],38.7%
same,IC50,[2],3.1 µM
same,CC50,[3],5 µM
same,MNTC at 24 h,[4],2500 nM
same,IC50,[5],11.9 µM
same,Ratio CC50/IC50,[7],<2.1
same,inhibition at 100 µM,[6],> 70%
same,CC50 at 96 h,[8],< 25.4 µM
